Data taken from ChEMBL document CHEMBL1126263, “Development of high-affinity 5-HT3 receptor antagonists. 2. Two novel tricyclic benzamides” (J Med Chem, 1992).

What was measured:
Type in all cases: functional
Mustela putorius furo [1] = experiment: The compound was evaluated for the percentage increase in the emetic latency period to first emetic episode against cisplatin induced emesis in ferret (intravenous administration)
Method in brief: (§1)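 Ferrets receive the test agent iv as a pretreatment before the cisplatin challenge; the table footnotes give 30 min and 60 min pretreatment times. Each dose uses 3–10 animals, with at least three doses per agent.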

Mustela putorius furo [2] = experiment: The compound was evaluated for the percentage reduction in the emetic episodes against cisplatin induced emesis in ferret (intravenous administration); method in brief: as §1
Mustela putorius furo [3] = experiment: Ratio of number of animals protected to the number of tested against cisplatin-induced emesis in ferret upon intravenous administration; 2/4; method in brief: as §1
Mustela putorius furo [4] = experiment: Antiemetic potency against cisplatin-induced emetic latency period in ferret after intravenous administration
Method in brief: (§2)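 Ferret cisplatin-emesis model, iv or po pretreatment 30 or 60 min before cisplatin. Emetic latency read-out given as ED100, the dose raising emetic latency 100% over the control period. Based on 3–10 animals per dose, at least three per compound.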

Mustela putorius furo [5] = experiment: Antiemetic potency was tested against cisplatin-induced emetic latency period in ferret after oral administration; method in brief: as §2
Mustela putorius furo [6] = experiment: Antiemetic potency was tested against cisplatin-induced emetic episodes in ferret after oral administration
Method in brief: (§3)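 Ferret cisplatin-emesis model. Drug given iv or po, 30 or 60 min before cisplatin. Emetic episodes counted and ED50 derived from 3–10 animals per dose, at least three per compound. Control emetic episode means were reported.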

Mustela putorius furo [7] = experiment: Antiemetic potency against cisplatin-induced emetic episodes in ferret after intravenous administration; method in brief: as §3
Mustela putorius furo [8] = experiment: Ratio of number of animals protected to the number of tested against cisplatin-induced emesis in ferret upon intravenous administration; 0/5; method in brief: as §1
Mustela putorius furo [9] = experiment: The compound was evaluated for the percentage reduction in the emetic episodes against cisplatin-induced emesis in ferret (intravenous administration); method in brief: as §1
Mustela putorius furo [10] = experiment: Ratio of no. of protected and no. of tested evaluated by giving RG 12915 (1.0 mg/kg) 60 min prior to cisplatin (orally) in ferret; 7/10
Method in brief: (§4)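 Ferrets dosed orally in 0.5% methylcellulose vehicle 60 min before cisplatin and observed for 240 min. Scored for complete protection (protected/tested), mean % reduction in emetic episodes and mean % increase in emetic latency. Non-vomiting animals were assigned 240 min latency. Significance versus vehicle group at p<0.05 or p<0.01.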

Mustela putorius furo [11] = experiment: Mean percent increase in emetic episode evaluated by giving RG 12915 (0.010 mg/kg) 60 min prior to cisplatin (orally) in ferret; method in brief: as §4
Mustela putorius furo [12] = experiment: Mean percent reduction in emetic episode evaluated by giving RG 12915 (0.010 mg/kg) 60 min prior to cisplatin (orally) in ferret; method in brief: as §4
Mustela putorius furo [13] = experiment: The compound was evaluated for the percentage increase in the emetic latency period against cisplatin-induced emesis in ferret (oral administration); method in brief: as §4
Mustela putorius furo [14] = experiment: Mean percent reduction in emetic episode evaluated by giving RG 12915 (1.0 mg/kg) 60 min prior to cisplatin (orally) in ferret; method in brief: as §4
Mustela putorius furo [15] = experiment: Ratio of no. of protected and no. of tested evaluated by giving RG 12915 (0.03 mg/kg) 60 min prior to cisplatin (orally) in ferret; 4/4; method in brief: as §4
Mustela putorius furo [16] = experiment: Mean percent increase in emetic episode evaluated by giving RG 12915 (0.03 mg/kg) 60 min prior to cisplatin (orally) in ferret; method in brief: as §4
Mustela putorius furo [17] = experiment: Compound was evaluated for Percent protected by giving RG 12915 (0.03 mg/kg) 60 min prior to cisplatin (orally) in ferret; method in brief: as §4
Mustela putorius furo [18] = experiment: Mean percent reduction in emetic episode evaluated by giving RG 12915 (0.03 mg/kg) 60 min prior to cisplatin (orally) in ferret; method in brief: as §4
Mustela putorius furo [19] = experiment: Mean percent reduction in emetic episode evaluated by giving RG 12915 (0.003 mg/kg) 60 min prior to cisplatin (orally) in ferret; method in brief: as §4
Mustela putorius furo [20] = experiment: Mean percent increase in emetic episode evaluated by giving RG 12915 (0.1 mg/kg) 60 min prior to cisplatin (orally) in ferret; method in brief: as §4
Mustela putorius furo [21] = experiment: Compound was evaluated for Percent protected by giving RG 12915 (0.003 mg/kg) 60 min prior to cisplatin (orally) in ferret; method in brief: as §4
Mustela putorius furo [22] = experiment: Mean percent increase in emetic episode evaluated by giving RG 12915 (1.0 mg/kg) 60 min prior to cisplatin (orally) in ferret; method in brief: as §4
Mustela putorius furo [23] = experiment: Mean percent increase in emetic episode evaluated by giving RG 12915 (0.003 mg/kg) 60 min prior to cisplatin (orally) in ferret; method in brief: as §4
Mustela putorius furo [24] = experiment: Ratio of no. of protected and no. of tested evaluated by giving RG 12915 (0.010 mg/kg) 60 min prior to cisplatin (orally) in ferret; 5/12; method in brief: as §4
Mustela putorius furo [25] = experiment: Ratio of no. of protected and no. of tested evaluated by giving 0.5% methylcellulose 60 min prior to cisplatin (orally) in ferret; 0/22; method in brief: as §4
Mustela putorius furo [26] = experiment: Compound was evaluated for Percent protected by giving RG 12915 (0.010 mg/kg) 60 min prior to cisplatin (orally) in ferret; method in brief: as §4
Mustela putorius furo [27] = experiment: Compound was evaluated for Percent protected by giving RG 12915 (1.0 mg/kg) 60 min prior to cisplatin (orally) in ferret; method in brief: as §4
Mustela putorius furo [28] = experiment: Compound was evaluated for Percent protected by giving 0.5% methylcellulose 60 min prior to cisplatin (orally) in ferret; method in brief: as §4
Mustela putorius furo [29] = experiment: Ratio of no. of protected and no. of tested evaluated by giving RG 12915 (0.003 mg/kg) 60 min prior to cisplatin (orally) in ferret; 1/4; method in brief: as §4
Mustela putorius furo [30] = experiment: Mean percent reduction in emetic episode evaluated by giving RG 12915 (0.1 mg/kg) 60 min prior to cisplatin (orally) in ferret; method in brief: as §4
Mustela putorius furo [31] = experiment: Ratio of no. of protected and no. of tested evaluated by giving RG 12915 (0.1 mg/kg) 60 min prior to cisplatin (orally) in ferret; 6/6; method in brief: as §4
Mustela putorius furo [32] = experiment: Compound was evaluated for Percent protected by giving RG 12915 (0.1 mg/kg) 60 min prior to cisplatin (orally) in ferret; method in brief: as §4
Mustela putorius furo [33] = experiment: The compound was evaluated for the percentage increase in the emetic latency period to first emetic episode against cisplatin-induced emesis in ferret (intravenous administration); method in brief: as §1
Mustela putorius furo [34] = experiment: Ratio of number of animals protected to the number of tested against cisplatin-induced emesis in ferret upon intravenous administration; 0/4; method in brief: as §1
Mustela putorius furo [35] = experiment: Ratio of number of animals protected to the number of tested against cisplatin-induced emesis in ferret upon intravenous administration; 0/3; method in brief: as §1

O=C(NCCN1CCOCC1)c1cc(Cl)cc2c1OC1CCCCC21 (stereo not drawn)
Increase (Mustela putorius furo [1]): 110.9% | Reduction (Mustela putorius furo [2]): 48.9% | Ratio (Mustela putorius furo [3]): 2

CCN(CC)CCNC(=O)c1cc(Cl)c(N)cc1OC [METOCLOPRAMIDE]
ED100 (Mustela putorius furo [4]): 2.1 mg/kg | ED100 (Mustela putorius furo [5]): >5 mg/kg

O=C(N[C@H]1CN2CCC1CC2)c1cc(Cl)cc2c1O[C@H]1CCCC[C@@H]21
ED50 (Mustela putorius furo [6]): 0.056 mg/kg | ED100 (Mustela putorius furo [5]): 0.107 mg/kg

O=C(N[C@@H]1CN2CCC1CC2)c1cc(Cl)cc2c1O[C@H]1CCC[C@@H]2C1
ED100 (Mustela putorius furo [4]): 0.006 mg/kg | ED50 (Mustela putorius furo [7]): 0.009 mg/kg | ED50 (Mustela putorius furo [6]): 0.007 mg/kg | ED100 (Mustela putorius furo [5]): 0.01 mg/kg

O=C(NC1CN2CCC1CC2)c1cc(Cl)cc2c3c(oc12)CCCC3 (stereo not drawn)
ED50 (Mustela putorius furo [6]): 0.033 mg/kg | ED100 (Mustela putorius furo [5]): 0.272 mg/kg

Cc1nccn1CC1CCc2c(c3ccccc3n2C)C1=O (stereo not drawn) [ONDANSETRON]
ED100 (Mustela putorius furo [4]): 0.015 mg/kg | ED50 (Mustela putorius furo [7]): 0.008 mg/kg | ED50 (Mustela putorius furo [6]): 0.28 mg/kg | ED100 (Mustela putorius furo [5]): 0.031 mg/kg

O=C(N[C@H]1CN2CCC1CC2)c1cc(Cl)cc2c1O[C@@H]1CCCC[C@H]21
ED50 (Mustela putorius furo [6]): 0.084 mg/kg | ED100 (Mustela putorius furo [5]): >3 mg/kg

CCN(CC)CCNC(=O)c1cc(Cl)cc2c1OC1CCCCC21 (stereo not drawn)
Increase (Mustela putorius furo [1]): 6.5% | Ratio (Mustela putorius furo [8]): 0 | Reduction (Mustela putorius furo [9]): 2.2%

O=C(N[C@@H]1CN2CCC1CC2)c1cc(Cl)cc2c1O[C@H]1CCCC[C@@H]21
Ratio (Mustela putorius furo [10]): 7 | Increase (Mustela putorius furo [11]): 105% | Reduction (Mustela putorius furo [12]): 57% | ED100 (Mustela putorius furo [13]): 0.005 mg/kg | ED100 (Mustela putorius furo [4]): 0.007 mg/kg | ED50 (Mustela putorius furo [7]): 0.004 mg/kg | Reduction (Mustela putorius furo [14]): 90% | Ratio (Mustela putorius furo [15]): 4 | Increase (Mustela putorius furo [16]): 195% | ED50 (Mustela putorius furo [6]): 0.004 mg/kg | Protected (Mustela putorius furo [17]): 100% | Reduction (Mustela putorius furo [18]): 100% | Reduction (Mustela putorius furo [19]): 24% | Increase (Mustela putorius furo [20]): 195% | Protected (Mustela putorius furo [21]): 25% | Increase (Mustela putorius furo [22]): 171% | Increase (Mustela putorius furo [23]): 53% | Ratio (Mustela putorius furo [24]): 5 | Ratio (Mustela putorius furo [25]): 0 | Protected (Mustela putorius furo [26]): 42% | Protected (Mustela putorius furo [27]): 70% | Protected (Mustela putorius furo [28]): 0% | Ratio (Mustela putorius furo [29]): 1 | Reduction (Mustela putorius furo [30]): 100% | Ratio (Mustela putorius furo [31]): 6 | Protected (Mustela putorius furo [32]): 100%

CN1C2CCCC1CC(NC(=O)c1nn(C)c3ccccc13)C2 (stereo not drawn) [GRANISETRON]
ED100 (Mustela putorius furo [4]): 0.082 mg/kg | ED100 (Mustela putorius furo [5]): 0.117 mg/kg

Cn1cccc1CCNC(=O)c1cc(Cl)cc2c1OC1CCCCC21 (stereo not drawn)
Increase (Mustela putorius furo [33]): 1% | Ratio (Mustela putorius furo [34]): 0 | Reduction (Mustela putorius furo [2]): 51.7%

O=C(N[C@H]1CN2CCC1CC2)c1cc(Cl)cc2c1O[C@H]1CCC[C@H]2C1
ED50 (Mustela putorius furo [6]): > 1 mg/kg | ED100 (Mustela putorius furo [5]): >1 mg/kg

O=C(NC1CN2CCC1CC2)c1cc(Cl)cc2c1OC1CCCC2C1 (stereo not drawn)
ED50 (Mustela putorius furo [6]): 0.079 mg/kg | ED100 (Mustela putorius furo [5]): 0.022 mg/kg

O=C(N[C@@H]1CN2CCC1CC2)c1cc(Cl)cc2c1O[C@@H]1CCCC[C@H]21
ED50 (Mustela putorius furo [6]): 0.041 mg/kg | ED100 (Mustela putorius furo [5]): 0.258 mg/kg

O=C(NCCc1c[nH]cn1)c1cc(Cl)cc2c1OC1CCCCC21 (stereo not drawn)
Ratio (Mustela putorius furo [34]): 0 | Increase (Mustela putorius furo [1]): 27.6% | Reduction (Mustela putorius furo [2]): 44.4%

O=C(N[C@H]1CN2CCC1CC2)c1cc(Cl)cc2c1O[C@H]1CCC[C@@H]2C1
ED50 (Mustela putorius furo [6]): 0.085 mg/kg | ED100 (Mustela putorius furo [5]): 0.408 mg/kg

CN1CCCC1CCNC(=O)c1cc(Cl)cc2c1OC1CCCCC21 (stereo not drawn)
Ratio (Mustela putorius furo [35]): 0 | Increase (Mustela putorius furo [1]): -0.9% | Reduction (Mustela putorius furo [2]): -38.1%

O=C(N[C@@H]1CN2CCC1CC2)c1cc(Cl)cc2c1O[C@@H]1CCC[C@H]2C1
ED50 (Mustela putorius furo [6]): 0.061 mg/kg | ED100 (Mustela putorius furo [5]): 0.29 mg/kg

O=C(NC1CN2CCC1CC2)c1cc(Cl)cc2c1OC1CCCCC21 (stereo not drawn)
ED100 (Mustela putorius furo [13]): 0.011 mg/kg | ED100 (Mustela putorius furo [4]): 0.011 mg/kg | ED50 (Mustela putorius furo [7]): 0.006 mg/kg | ED50 (Mustela putorius furo [6]): 0.005 mg/kg
